From PubChem BioAssay AID704 (The Scripps Research Institute Molecular Screening Center, 2007)
The campaign covered roughly 97,000 compounds. About 770 (0.79%) were called active.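 Rule for the calls: active = inhibition above the screen-wide mean plus 3 SD (cut at about 35% in these data); inactive = the rest.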 The full list was thinned out, with actives kept by preference.

What follows are molecules tested against Protein Rev (Human immunodeficiency virus type 1 group M subtype B (isolate WMJ22)) (UniProt P05866) (assay: disruptors of Rev peptide-RRE RNA complex – biochemical, FRET, protein-RNA interaction, primary screen (AID 704;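 note: 0% = median DMSO wells and 100% = median Neomycin B control wells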)). Details: Rev peptide-RRE RNA binding, at 8 µM, active compounds read high.
Sequence of Protein Rev (Human immunodeficiency virus type 1 group M subtype B (isolate WMJ22)) (P05866 whole entry, looked up): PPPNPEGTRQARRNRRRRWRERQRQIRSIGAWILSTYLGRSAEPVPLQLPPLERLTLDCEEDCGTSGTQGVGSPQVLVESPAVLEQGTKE
How it was run: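 Assay system: Rev peptide and RRE RNA, both fluorescently labelled; times: 5 min preincubation and 15 min binding, 25 °C; detection: FRET, ex 480 nm, em 540 and 671 nm; read-out basis: % inhibition from 671/540 nm acceptor-to-donor ratio, scaled between controls; benchmarks: DMSO low control, neomycin B high control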
In the case of CCOC(=O)c1cc(C#N)c(N2CCCCC2)nc1-c1ccccc1, the inhibition is reported as 14.6% (inactive).
For Cc1cc(OCCOc2cccc3cccnc23)c(C)cc1Cl, the inhibition was 17.3% (inactive).
Cc1ccc2nc(Nc3ccccc3O)nc(-c3ccccc3)c2c1 was tested, and the inhibition was 9.78% (inactive).
With COc1ccc(-c2cc(C3CCN(c4ncccc4[N+](=O)[O-])CC3)[nH]n2)cc1 the inhibition was 15.1% (inactive).
In the case of Cc1cccc(CSc2nnc(NC(=O)CSc3nnc(C)s3)s2)c1, the inhibition is reported as 2.97% (inactive).
For CCOC(=O)N1CC=C2C(C#N)=C(N)C(C#N)(C#N)[C@H](c3cccs3)[C@H]2C1, the inhibition was 29.8% (inactive).
For CCN(CC)c1ccc(NC(=O)c2ccc(Cl)nc2)cc1, the inhibition was -7.72% (inactive).
c1ccc(-c2csc(N3CCc4ccccc4C3)n2)cc1 was tested, and the inhibition was 3.58% (inactive).
With Cc1cccc(-c2nc3c(c(SCC(=O)N4CCOCC4)n2)CCCC3)c1 the inhibition was 12.4% (inactive).
With O=C(CN1C(=O)NC2(CCCC2)C1=O)Nc1ccc(F)c(F)c1F the inhibition was 6.86% (inactive).
In the case of COc1cnc(SCc2ccc(Cl)c(Cl)c2)nc1Cl, the inhibition is reported as 10% (inactive).
In the case of Cc1ccc(S(=O)(=O)/N=C(/Nc2ccccn2)c2ccc(Cl)cc2)cc1, the inhibition is reported as 3.03% (inactive).
O=C(C1=C(O)C(=O)N(Cc2ccccc2)C1c1cccnc1)c1ccco1 (stereo not drawn) was tested, and the inhibition was 7.49% (inactive).
In the case of CCOC(=O)c1cc2n(c1N)-c1ccccc1C2=O, the inhibition is reported as 107% [fluorescence artefact?] (active).
With CCN1CC=C2C(C#N)=C(N)C(C#N)(C#N)[C@H](c3ccoc3)[C@H]2C1 the inhibition was 61.7% (active).
For CCOC(=O)C1=C(C)NC2=C(C(=O)CC(C)(C)C2)C1c1ccsc1 (stereo not drawn), the inhibition was 0.96% (inactive).
In the case of O=c1c2ccccc2nc2n1C(CSCc1cccc(C(F)(F)F)c1)CS2 (stereo not drawn), the inhibition is reported as 5.83% (inactive).
In the case of CCOCCOCCC(C(=O)O)P(=O)(c1ccccc1)c1ccccc1 (stereo not drawn), the inhibition is reported as 0.47% (inactive).
For NC1=NC(=O)C2(COC(c3ccccc3Cl)OC2)S1 (stereo not drawn), the inhibition was 1.07% (inactive).
For CC(C)c1cc(C(N)=O)c(NC(=O)c2cccc(COc3ccc(Br)cc3)c2)s1, the inhibition was 15.9% (inactive).
With COc1ccc(CNC(=O)c2c(C)cc(=O)oc2C)cc1OC the inhibition was 10.2% (inactive).
For CC1=NN(c2cccc(Cl)c2)C(=O)C12CC(C)=C(C)CS2 (stereo not drawn), the inhibition was 16.6% (inactive).
With CCCCN(CC)CCCNC(=O)CS(=O)(=O)Cc1nc(-c2cccc(OC)c2)oc1C the inhibition was -1.81% (inactive).
With O=C(c1cc2c(s1)CCC2)N1CCN(c2ccccc2)CC1 the inhibition was -4.48% (inactive).
In the case of CCCCn1c(=S)[nH]c2cc(S(=O)(=O)N3CCCCC3)ccc21, the inhibition is reported as 1.26% (inactive).
O=S(=O)(N1CCCCC1)N1CCNCC1 was tested, and the inhibition was 0.92% (inactive).
With O=c1c2ccccc2c(-c2ccc(Br)cc2)nn1Cc1ccccc1 the inhibition was 10.1% (inactive).
In the case of CCCCCCc1cc2cc(-c3nnc(-c4ccccc4)o3)c(=O)oc2cc1O, the inhibition is reported as 136% [fluorescence artefact?] (active).
In the case of CCN(CC)C(=O)CSc1ncnc2c1cnn2-c1ccccc1, the inhibition is reported as 9.25% (inactive).
In the case of CCCNC(=O)c1c(N)n(-c2ccc(S(N)(=O)=O)cc2)c2nc3ccccc3nc12, the inhibition is reported as 1.66% (inactive).
For CC(=O)Nc1cccc(/C(C)=N/NC(=O)c2ccccc2Cl)c1, the inhibition was -0.39% (inactive).
In the case of CNC(=O)/C(=C\C=C\c1ccccc1)NC(=O)c1ccc([N+](=O)[O-])cc1, the inhibition is reported as 3.26% (inactive).
With Clc1ccc(-c2cc(COc3ccccc3)no2)cc1Cl the inhibition was 17.6% (inactive).
In the case of CCOC(=O)C1=C(C)Nc2sc(C(=O)c3ccc(Br)cc3)c(N)c2C1c1ccc(C(=O)OC)cc1 (stereo not drawn), the inhibition is reported as 7.08% (inactive).
For Cc1cc(C)n(C(=O)CCNC(=O)c2ccccc2Cl)n1, the inhibition was 4.01% (inactive).
In the case of CCCCOC(=O)Cn1c(=O)n(CC(=O)OCCCC)c2cc(C)ccc21, the inhibition is reported as 3.29% (inactive).
COc1cccc(/C=N/NC(=O)c2cccc([N+](=O)[O-])c2)c1OS(=O)(=O)c1ccc(C)cc1 was tested, and the inhibition was 11.5% (inactive).
With O=C(NCc1cccnc1)c1cccnc1Sc1ccc(Cl)cc1 the inhibition was 5.95% (inactive).
For COc1ccc(Nc2nc(=O)[nH]nc2C)cc1, the inhibition was 4.41% (inactive).
For CC1CCc2c(c3ccccc3[nH]c2=O)O1 (stereo not drawn), the inhibition was 4.83% (inactive).
O=C(O)c1ccccc1NC(=S)NC(NC(=O)c1ccccc1[N+](=O)[O-])C(Cl)(Cl)Cl (stereo not drawn) was tested, and the inhibition was -3.09% (inactive).
COc1cc(N2CCCC2)c(OC)cc1/C=C(/C#N)c1cccc(Br)c1 was tested, and the inhibition was 115% [fluorescence artefact?] (active).
For CCOC(=O)c1cnn(Cc2ccccc2Cl)c1N, the inhibition was 3.78% (inactive).
In the case of CCC(C)n1c(-c2cc(OC)c(OC)c(OC)c2)nc2nc3ccccc3nc21 (stereo not drawn), the inhibition is reported as 2.36% (inactive).
For CCCCCCCCOC1OC(CO)C(O)C(O)C1NC(C)=O (stereo not drawn), the inhibition was -1.01% (inactive).
For CCCN1CC=C2C(C#N)=C(N)C(C#N)(C#N)C(c3cc(OC)ccc3OC)C2C1 (stereo not drawn), the inhibition was 71.8% (active).
With CCOC(=O)c1cc2n(c1C)-c1ccccc1C2=O the inhibition was 7.43% (inactive).
With Cc1c(C(=O)OC(C)C)sc(NC(=O)c2cccnc2)c1C#N the inhibition was 27.8% (inactive).
In the case of CC(C)OC(=O)CN1C(=O)C(=O)c2ccccc21, the inhibition is reported as 9.74% (inactive).
CCOC(=O)N1CCN(c2c(NCCCN3CCCC(C)C3)c(=O)c2=O)CC1 (stereo not drawn) was tested, and the inhibition was 1.25% (inactive).
CS(=O)(=O)N1CCN(c2cccc(Cl)n2)CC1 was tested, and the inhibition was 3.87% (inactive).
In the case of CCN1C(=O)C(CC(=O)Nc2cc(C)ccc2C)SC1=Nc1ccc(S(N)(=O)=O)cc1 (stereo not drawn), the inhibition is reported as 9.41% (inactive).
With CC(=O)c1ccc(S(=O)(=O)N2CCN(c3nc4c(C)c(C)ccc4cc3C#N)CC2)cc1 the inhibition was 9.9% (inactive).
With Cc1cccc(N(CC(=O)Nc2ccc(-c3nc4ccc(C)cc4s3)cc2)S(C)(=O)=O)c1 the inhibition was 1.45% (inactive).
CC(=O)c1cc(NC(=O)c2ccccc2)c(=O)oc1/C=C/N(C)C was tested, and the inhibition was 119% [fluorescence artefact?] (active).
In the case of CCOc1nnc(C)c2c(C)n(-c3cccc(Cl)c3)nc12, the inhibition is reported as 53.5% (active).
CCN(CC)c1ccc2oc(=O)c(C)nc2c1 was tested, and the inhibition was 121% [fluorescence artefact?] (active).
For Cc1cc(=O)oc(C)c1C(=O)NCc1ccc(F)cc1, the inhibition was 8.7% (inactive).
With COc1ccc([N+](=O)[O-])cc1NC(=O)CCc1ccccc1 the inhibition was 1.01% (inactive).
For Cn1c2c(c(=O)n(C)c1=O)C(c1cccc([N+](=O)[O-])c1)Nc1ccccc1O2 (stereo not drawn), the inhibition was 0.04% (inactive).
CCOc1cc(/C=C2/N=C(c3ccc(C(C)(C)C)cc3)OC2=O)cc(Cl)c1OS(C)(=O)=O was tested, and the inhibition was -2.97% (inactive).
In the case of Cc1cc(=O)oc(C)c1C(=O)Nc1cnc2ccccc2c1, the inhibition is reported as 53% (active).
CCOc1cccc(-n2nnnc2-c2ccc(OC)cc2)c1 was tested, and the inhibition was 1.17% (inactive).
With Cc1ccc(S(=O)(=O)Nc2nc3ccccc3nc2N2CCc3ccccc3C2)cc1 the inhibition was 6.67% (inactive).
In the case of CCOCc1nnc(NC(=O)CSc2ccc(C)cc2)s1, the inhibition is reported as 6.99% (inactive).
With Cc1ccc(Sc2cc(N3CCOCC3)nc(-c3ccccc3)n2)cc1 the inhibition was 12.8% (inactive).
In the case of CC(C)C[C@@H](N)c1nnc(SCC(=O)c2ccc(Cl)cc2)o1, the inhibition is reported as 6.78% (inactive).
O=C(Nc1nccs1)C1CCN(S(=O)(=O)c2ccc(Cl)c(C(F)(F)F)c2)CC1 was tested, and the inhibition was 11.3% (inactive).
For CC(=O)Nc1cccc(Oc2cc(C#N)c(C#N)cc2N2CCOCC2)c1, the inhibition was 5.35% (inactive).
In the case of Cc1cc(C)cc(OCC(=O)NNC(=O)c2cc3ccccc3oc2=O)c1, the inhibition is reported as 3.32% (inactive).
With CCc1ccc2nc3sc(C(=O)Nc4nnc(CC)s4)c(N)c3cc2c1 the inhibition was 89.2% [fluorescence artefact?] (active).
O=C1COc2ccc(NC(=O)N3CCN(c4ccc(F)cc4)CC3)cc2N1 was tested, and the inhibition was 5.12% (inactive).
In the case of O=c1oc2cc(O)ccc2cc1-c1ccc(F)cc1, the inhibition is reported as 10.2% (inactive).
With Cc1nn(-c2ccccn2)c2c1C(c1ccncc1)C1=C(CC(C)(C)CC1=O)N2 (stereo not drawn) the inhibition was 12.1% (inactive).
In the case of Clc1ccc2c(c1)C1=C(C(c3ccncc3)O2)C(c2ccc(Br)cc2)n2ncnc2N1 (stereo not drawn), the inhibition is reported as -1.15% (inactive).
In the case of Cc1ccc(NC(=O)Nc2ccc3oc(C)nc3c2)cc1, the inhibition is reported as 7.33% (inactive).
With O=C1CSC(c2ccccc2)N1c1nc(-c2ccc(Cl)cc2Cl)cs1 (stereo not drawn) the inhibition was 11.2% (inactive).
N#Cc1c(N)n(CCOC(=O)c2ccc(Cl)cc2)c2nc3ccccc3nc12 was tested, and the inhibition was 7.97% (inactive).
With COC(=O)C1=C(C)OC(N)=C(C#N)C1c1cc(OC)ccc1OC (stereo not drawn) the inhibition was 9.18% (inactive).
For O=C(Nc1sc2c(c1-c1nc3ccccc3[nH]1)CCCC2)C1CC1, the inhibition was 12.5% (inactive).
CCOC(=O)C1=C(CN2CCc3ccccc32)NC(=O)NC1c1ccc(Cl)cc1 (stereo not drawn) was tested, and the inhibition was 10.3% (inactive).
With CCC(=O)N(Cc1ccccc1)c1ccccn1 the inhibition was 7.11% (inactive).
In the case of COC(=O)c1c(-c2cccs2)csc1NC(=O)CSc1ncnc2sc(C)c(C)c12, the inhibition is reported as 6.95% (inactive).
COc1ccc(CN(CC(=O)NC2CCCC2)C(=O)CCC(=O)Nc2cc(C)on2)cc1 was tested, and the inhibition was -2.37% (inactive).
For CN1/C(=c2/s/c(=C3/C(=O)N(c4ccccc4)NC3=Nc3ccccc3)n(C)c2=O)C(C)(C)c2ccccc21, the inhibition was 96.1% [fluorescence artefact?] (active).
For Cc1nnc(NC(=O)Cn2c(=O)sc3ccccc32)s1, the inhibition was 2.18% (inactive).
In the case of Cc1ccc(-c2nnc(C)c(N3CC(C)OC(C)C3)n2)cc1 (stereo not drawn), the inhibition is reported as 5.11% (inactive).
With O=C(O)C1CCN(C(=O)OCc2ccccc2)CC1 the inhibition was 2.49% (inactive).
Fc1ccccc1/C=C1\CCCC2=C1Nc1ncnn1C2c1ccccc1F (stereo not drawn) was tested, and the inhibition was 9.16% (inactive).
CC/S(CC1CC1(Cl)Cl)=N\S(=O)(=O)c1ccc(C)cc1 (stereo not drawn) was tested, and the inhibition was -0.12% (inactive).
With COc1ccc(-n2nnnc2SCc2nc(N)nc(N3CCOCC3)n2)cc1 the inhibition was 8.05% (inactive).
In the case of Cc1ccc(-c2noc(CSc3nnc(-c4ccncc4)n3-c3ccc(F)cc3)n2)cc1, the inhibition is reported as 1.43% (inactive).
For C=CCC(NCc1ccco1)c1ccc(OC)cc1 (stereo not drawn), the inhibition was 2.12% (inactive).
